Measured values: ChEMBL document CHEMBL2429816, “Synthesis and binding affinity of new 1,4-disubstituted triazoles as potential dopamine D(3) receptor ligands” (Bioorg Med Chem Lett, 2013)

How the values were obtained:
D(3) dopamine receptor [1] = molecular target: T1, D(3) dopamine receptor (Homo sapiens, UniProt P35462); assay: Displacement of [3H]-spiperone from cloned human dopamine D3 receptor
In short: (§1)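 Competition binding at human receptor subtypes by the group's earlier procedure. Ki was calculated from displacement data by the Cheng–Prusoff equation.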

D(2) dopamine receptor = D(2) dopamine receptor (Homo sapiens, UniProt P14416); assay: Displacement of [3H]-spiperone from cloned human dopamine D2 receptor; in short: as §1
[2] = molecular target: Dopamine receptors; D3 & D4 (Homo sapiens) (UniProt P35462+P21917); assay: Selectivity ratio of Ki for cloned human dopamine D4 receptor to Ki for cloned human dopamine D3 receptor
Homo sapiens [3] = species: Homo sapiens; assay: Selectivity ratio of Ki for cloned human dopamine D2 receptor to Ki for cloned human dopamine D3 receptor
[4] = molecular target: D(1A) dopamine receptor (Homo sapiens) (UniProt P21728); assay: Displacement of [3H]-SCH23390 from cloned human dopamine D1 receptor at 1 uM relative to control
In short: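 Competition binding at the human D1 receptor. Compounds with little affinity are reported as percent inhibition at the highest concentration tested.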

D(4) dopamine receptor = molecular target: T2, D(4) dopamine receptor (Homo sapiens, UniProt P21917); assay: Displacement of [3H]-spiperone from cloned human dopamine D4 receptor; in short: as §1
T2 sequence (P21917 whole entry): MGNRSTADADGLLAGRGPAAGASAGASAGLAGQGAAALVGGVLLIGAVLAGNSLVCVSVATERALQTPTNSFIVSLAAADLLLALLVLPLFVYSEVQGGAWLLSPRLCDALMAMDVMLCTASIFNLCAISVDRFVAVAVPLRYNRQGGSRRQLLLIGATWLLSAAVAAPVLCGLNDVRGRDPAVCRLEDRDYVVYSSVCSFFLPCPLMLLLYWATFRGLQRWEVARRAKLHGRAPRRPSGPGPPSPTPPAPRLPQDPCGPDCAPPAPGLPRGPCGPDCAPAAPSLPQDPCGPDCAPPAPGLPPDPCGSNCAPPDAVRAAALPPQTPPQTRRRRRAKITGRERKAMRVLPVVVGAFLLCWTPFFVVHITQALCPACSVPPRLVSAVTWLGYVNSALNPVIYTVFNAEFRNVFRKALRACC

Homo sapiens [5] = species: Homo sapiens; assay: Selectivity ratio of Ki for dopamine D2 receptor (unknown origin) to Ki for dopamine D3 receptor (unknown origin)
In short: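 Radioligand competition binding at human D2 and D3 receptors. Ki was derived from displacement data using the Cheng–Prusoff equation. The selectivity value is the D2 Ki divided by the D3 Ki.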

D(3) dopamine receptor [6] = molecular target: T1, D(3) dopamine receptor; assay: Antagonist activity at human dopamine D3 receptor assessed as [35S]GTPgammaS binding preincubated for 15 mins followed by [35S]GTPgammaS addition measured after 40 mins; assay type: functional
[7] = molecular target: Dopamine receptor D2 and D3 (Rattus norvegicus) (UniProt P19020+P61169); assay: Selectivity ratio of Ki for rat dopamine D2 receptor to Ki for rat dopamine D3 receptor
D(3) dopamine receptor [8] = molecular target: D(3) dopamine receptor (Rattus norvegicus, UniProt P19020); assay: Displacement of [3H]spiperone from rat dopamine D3 receptor expressed in sf9 cells after 60 mins
Chain of D(3) dopamine receptor (Rattus norvegicus, UniProt P19020) (P19020 whole entry): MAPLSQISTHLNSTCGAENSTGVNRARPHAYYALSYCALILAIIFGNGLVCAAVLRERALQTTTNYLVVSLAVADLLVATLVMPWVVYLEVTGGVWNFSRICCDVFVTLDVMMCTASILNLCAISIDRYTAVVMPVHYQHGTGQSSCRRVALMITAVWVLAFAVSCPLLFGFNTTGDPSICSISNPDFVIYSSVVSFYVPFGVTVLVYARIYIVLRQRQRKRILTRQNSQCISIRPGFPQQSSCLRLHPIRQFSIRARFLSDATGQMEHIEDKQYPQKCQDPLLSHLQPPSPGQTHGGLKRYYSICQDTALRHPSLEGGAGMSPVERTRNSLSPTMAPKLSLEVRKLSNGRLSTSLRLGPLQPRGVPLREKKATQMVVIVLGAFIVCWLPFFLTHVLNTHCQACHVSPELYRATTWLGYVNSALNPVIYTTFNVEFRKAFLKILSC

Chain of Dopamine receptors; D3 & D4 (Homo sapiens) (P35462 whole entry, looked up, one chain of several): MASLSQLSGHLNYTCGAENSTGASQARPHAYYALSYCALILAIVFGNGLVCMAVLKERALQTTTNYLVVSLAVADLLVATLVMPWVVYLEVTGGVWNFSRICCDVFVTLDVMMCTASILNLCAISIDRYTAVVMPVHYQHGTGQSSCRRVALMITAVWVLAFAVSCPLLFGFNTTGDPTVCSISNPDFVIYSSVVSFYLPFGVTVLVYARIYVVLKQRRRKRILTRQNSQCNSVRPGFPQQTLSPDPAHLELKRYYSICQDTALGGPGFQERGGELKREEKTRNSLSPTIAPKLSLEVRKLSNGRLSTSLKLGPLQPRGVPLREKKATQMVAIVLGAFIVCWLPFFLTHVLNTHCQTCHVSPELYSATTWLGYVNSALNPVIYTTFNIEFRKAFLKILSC
Chain of D(2) dopamine receptor (P14416 whole entry): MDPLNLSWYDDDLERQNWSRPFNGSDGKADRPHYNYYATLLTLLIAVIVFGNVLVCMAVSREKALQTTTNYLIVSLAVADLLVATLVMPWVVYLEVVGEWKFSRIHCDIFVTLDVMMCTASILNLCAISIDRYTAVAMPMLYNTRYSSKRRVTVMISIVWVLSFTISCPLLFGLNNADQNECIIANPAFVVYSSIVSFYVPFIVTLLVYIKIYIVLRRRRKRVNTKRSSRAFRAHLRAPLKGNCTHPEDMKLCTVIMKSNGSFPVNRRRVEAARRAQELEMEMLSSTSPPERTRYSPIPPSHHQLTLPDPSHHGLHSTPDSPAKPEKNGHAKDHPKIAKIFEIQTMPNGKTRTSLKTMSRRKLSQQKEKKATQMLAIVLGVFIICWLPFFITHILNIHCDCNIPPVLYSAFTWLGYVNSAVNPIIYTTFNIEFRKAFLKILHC
Chain of D(1A) dopamine receptor (Homo sapiens) (P21728 whole entry): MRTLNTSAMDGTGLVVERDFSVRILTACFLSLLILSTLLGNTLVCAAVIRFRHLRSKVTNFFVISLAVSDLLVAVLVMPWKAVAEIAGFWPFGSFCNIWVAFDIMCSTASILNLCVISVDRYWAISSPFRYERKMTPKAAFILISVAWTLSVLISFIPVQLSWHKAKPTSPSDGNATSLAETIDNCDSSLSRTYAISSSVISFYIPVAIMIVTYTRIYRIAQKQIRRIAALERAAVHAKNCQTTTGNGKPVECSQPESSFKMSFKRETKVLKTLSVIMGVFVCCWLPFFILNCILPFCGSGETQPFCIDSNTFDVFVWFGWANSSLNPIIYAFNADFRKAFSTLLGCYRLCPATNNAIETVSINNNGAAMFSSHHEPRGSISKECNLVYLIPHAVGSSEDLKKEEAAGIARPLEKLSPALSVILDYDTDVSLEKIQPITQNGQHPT
T1 sequence (P35462 whole entry): as the sequence (P35462 whole entry, looked up, one chain of several) above
Chain of Dopamine receptor D2 and D3 (Rattus norvegicus) (P19020 whole entry, looked up): as the sequence (P19020 whole entry) above
Chain of Dopamine receptor D2 and D3 (Rattus norvegicus) (P61169 whole entry, looked up): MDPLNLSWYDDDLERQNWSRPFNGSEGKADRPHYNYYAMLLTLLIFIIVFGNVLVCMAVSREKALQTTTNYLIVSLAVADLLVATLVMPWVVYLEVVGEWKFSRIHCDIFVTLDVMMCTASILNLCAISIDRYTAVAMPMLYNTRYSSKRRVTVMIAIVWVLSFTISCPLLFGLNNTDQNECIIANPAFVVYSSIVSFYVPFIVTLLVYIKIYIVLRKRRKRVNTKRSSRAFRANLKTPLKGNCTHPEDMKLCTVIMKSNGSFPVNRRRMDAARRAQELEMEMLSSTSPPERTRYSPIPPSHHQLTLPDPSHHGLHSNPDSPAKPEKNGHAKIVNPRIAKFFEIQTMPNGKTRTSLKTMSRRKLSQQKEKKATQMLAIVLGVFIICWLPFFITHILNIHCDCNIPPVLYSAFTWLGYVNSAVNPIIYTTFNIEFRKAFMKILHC

Ki (D(3) dopamine receptor [1])	Ki (D(2) dopamine receptor)	Ratio Ki [2]	Ratio Ki (Homo sapiens [3])	inhibition [4]	Ki (D(4) dopamine receptor)	Kb (D(3) dopamine receptor [6])	Ratio Ki [7]	Ki (D(3) dopamine receptor [8])	Compound	Ratio Ki (Homo sapiens [5])
81.2 nM	228 nM	7.9	2.8	39.4%	639 nM				COc1ccccc1N1CCN(CCCCn2cc(-c3ccccc3)nn2)CC1	
40.1 nM	212 nM	9.8	5.3	44.3%	395 nM				COc1ccc(-c2cn(CCCCN3CCN(c4ccccc4OC)CC3)nn2)cc1	
									CCCN[C@H]1CCc2nc(N)sc2C1 [PRAMIPEXOLE]	72
135 nM	137 nM	3.2	1	50%	426 nM				COc1ccccc1N1CCN(CCCCn2cc(-c3ccc(-c4cnco4)cc3)nn2)CC1	
132 nM	181 nM	14.3	1.4	40.9%	1900 nM				COc1ccccc1N1CCN(CCCCn2cc(-c3cccnc3)nn2)CC1	
111 nM	227 nM	3.5	2	44.3%	387 nM				COc1ccccc1N1CCN(CCCCn2cc(-c3ccc(Br)cc3)nn2)CC1	
2.7 nM	199 nM	197	73.6	38.4%	532 nM	1.4 nM			COc1ccccc1N1CCN(CCCCn2cc(-c3ccc(N)cc3)nn2)CC1	
							1800	1.6 nM	NC(=O)c1cccc(N2CCN(CCCCNC(=O)c3ccc(Br)cc3)CC2)c1	
